HKDC1 activator – increases human hexokinase HKDC1 activity; activity change, negative = activation, % at 20 µM; Q2TB90; recombinant HKDC1, G6PDH/diaphorase resazurin fluorescence; hits give low values; hit rate 0.056% among 340,000;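 active = activation of 40% or more at 20 µM, a change of -40% or lower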
Target sequence (Q2TB90 whole entry, looked up): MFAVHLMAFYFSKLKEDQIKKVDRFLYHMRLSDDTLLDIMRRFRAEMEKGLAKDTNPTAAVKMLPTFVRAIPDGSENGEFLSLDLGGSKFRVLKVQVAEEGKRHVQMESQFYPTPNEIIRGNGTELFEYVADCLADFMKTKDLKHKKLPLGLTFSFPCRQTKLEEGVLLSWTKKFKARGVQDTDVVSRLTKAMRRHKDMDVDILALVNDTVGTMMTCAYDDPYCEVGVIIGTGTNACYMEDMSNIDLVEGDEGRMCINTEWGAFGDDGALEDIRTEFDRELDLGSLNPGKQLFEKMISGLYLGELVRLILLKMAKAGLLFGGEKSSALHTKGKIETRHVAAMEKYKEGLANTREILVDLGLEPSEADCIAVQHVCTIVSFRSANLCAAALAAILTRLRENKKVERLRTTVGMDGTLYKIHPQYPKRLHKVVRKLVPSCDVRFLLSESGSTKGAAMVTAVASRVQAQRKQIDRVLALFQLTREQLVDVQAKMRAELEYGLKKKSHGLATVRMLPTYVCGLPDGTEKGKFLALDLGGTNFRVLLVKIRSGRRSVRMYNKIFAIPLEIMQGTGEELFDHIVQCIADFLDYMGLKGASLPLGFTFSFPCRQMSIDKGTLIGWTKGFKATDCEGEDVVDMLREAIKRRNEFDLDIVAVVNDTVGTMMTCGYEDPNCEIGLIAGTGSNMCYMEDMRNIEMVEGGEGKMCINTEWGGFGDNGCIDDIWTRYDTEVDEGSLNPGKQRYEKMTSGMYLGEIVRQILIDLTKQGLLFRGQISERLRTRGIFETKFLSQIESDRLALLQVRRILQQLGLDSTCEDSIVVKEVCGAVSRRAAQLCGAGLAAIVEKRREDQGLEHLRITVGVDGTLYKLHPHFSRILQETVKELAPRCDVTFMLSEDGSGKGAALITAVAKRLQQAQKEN
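System: in-house human HKDC1 enzyme, G6PDH and diaphorase coupling enzymes; Quantity: 5 µg/mL HKDC1 final; Buffer or medium: Tris/MgCl2 buffer, pH 8.0; Dosing: single compound dose of 20 µM, 1% DMSO final; Times: 90 min reaction at room temperature, dark; Detection: coupled resazurin-to-resorufin fluorescence, Ex 525/Em 613 nm.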
Hits are given with their value; n = inactive. The list is a sample of the results.

SMILES	HKDC1 activator
O=C(CN1CCCc2ccccc21)N/N=C/c1ccc(O)cc1O	-43
C[n+]1c2cc(N)ccc2cc2ccc(N)cc21	n
Cn1cnnc1SC1c2cccc3cccc(c23)C1NS(=O)(=O)c1ccccc1 (stereo not given)	-49
Cc1ccc(/C=C/C(=O)c2ccc([N+](=O)[O-])o2)cc1	n
COc1ccccc1NC(=S)NN=C(C)c1ccccn1	-41
O=C(O)CCCN1C(=O)/C(=C\C(Cl)=C\c2ccccc2)SC1=S	n
O=C1NN(c2cccc(Br)c2)C(=O)/C1=C/c1ccc(-c2cc([N+](=O)[O-])ccc2O)o1	n
Cc1ccc(S(=O)(=O)/N=C2\C=C(Nc3cccc(C(=O)O)c3)C(=O)c3ccccc32)cc1	n
Cc1cc2nc3ccc(=[N+](C)C)cc-3sc2cc1N	n
COC1=C(Br)C(=O)c2ncccc2C1=O	n
COc1ccc(C(=O)c2coc3c2C(=O)C(=O)c2ccccc2-3)cc1	n
CC(=O)c1ccc(NC(=O)c2ccc3nc(-c4ccco4)c(-c4ccco4)nc3c2)cc1	n
O=S(=O)(Nc1ccc(O)c2ccccc12)c1ccc(F)cc1	n
Cc1ccc2cc(C=C(C#N)C#N)c(N3CCCCC3)nc2c1	n
O=C(O)c1ccccc1NS(=O)(=O)c1ccc(N/N=C/c2cccc(O)c2O)c([N+](=O)[O-])c1	n
Cc1cc(C(=O)CCl)c(C)n1CCc1ccc(Cl)cc1	n
Cc1nn(-c2ccccc2)c(Cl)c1CN(C(=O)CCl)c1ccc(Cl)cc1	n
COc1ccc(-n2cccc2/C=C2\C(=N)N3N=C(c4ccco4)SC3=NC2=O)cc1	n
O=c1c2ccccc2nc2n1CCC2	n
CCc1ccc(S(=O)(=O)Nc2cc(SCC(=O)O)c(O)c3ccccc23)cc1	n
O=C1NC(=S)S/C1=C\C=C\c1ccc([N+](=O)[O-])o1	n
Cc1ccc(C)c(S(=O)(=O)Nc2ccc(O)c3ccccc23)c1	n
O=C(O)c1cc(N2N=C(C(F)(F)F)/C(=C/C=C/c3ccco3)C2=O)ccc1Cl	n
CCC[n+]1c2ccccc2cc2ccccc21	n
CN(C)c1ccc(C=c2c3ccccc3n3c2cc(-c2ccccc2)[n+]3C)cc1	n
SMILES	HKDC1 activator
CC1C/C(=C/c2ccncc2)C(=O)/C(=C/c2ccncc2)C1 (stereo not given)	n
CCn1c2ccccc2c2nc3cc(S(=O)(=O)N4CCOCC4)ccc3nc21	-61
Cc1cc([N+](=O)[O-])nn1CC(=O)N/N=C/c1ccc(O)cc1O	-49
C[c-]1[c-](C)[c-](C)[c-](C)[c-]1C.[Fe].c1cc2nccc(N3CCCC3)[c-]2c1 (stereo not given)	n
O=S(=O)(Nc1cc(Sc2ncn[nH]2)c(O)c2ccccc12)c1ccccc1	n
COCCN(C(=O)COC(=O)c1cc2c(s1)CCC2)c1c(N)n(Cc2ccccc2)c(=O)[nH]c1=O	n
Cc1ccc(S(=O)(=O)Nc2ccc(O)c3ccccc23)c(C)c1	n
Cc1ccccc1C(=O)Nc1ccc2c(C#N)c3nc4ccccc4nc3n2c1	n
FC(F)Sc1ccc(N=C2NN=C(c3ccc4c(c3)OCCO4)CS2)cc1	-101
Cc1cccc2c(N=NC(=O)c3ccc(NS(=O)(=O)c4cccs4)cc3)c(O)[nH]c12	n
CC(=NNC(=S)N1CCCCC1)c1cccc(C)n1	-40
Cc1cc2cc(CCNC(=O)c3cccc([N+](=O)[O-])c3)c(=O)[nH]c2cc1C	n
COc1ccc(N(CCCN2C(=O)c3cccc4cccc(c34)C2=O)C(=O)c2cccnc2)cc1	n
Cc1cc(C)n2nc(SCc3nnc(SCc4ccccc4C)s3)nc2n1	n
c1coc(-c2nc(-c3ccco3)c(-c3ccco3)nc2-c2ccco2)c1	n
O=C(O)c1cc(O)c2c(c1)[C@@H]([C@H]1c3cc(C(=O)O)cc(O)c3C(=O)c3c(O[C@@H]4O[C@H](CO)[C@@H](O)[C@H](O)[C@H]4O)cccc31)c1cccc(OC3O[C@H](CO)[C@@H](O)[C@H](O)[C@H]3O)c1C2=O (stereo not given in full)	n
S=C1Cc2ccccc2N1	-303
O=Cc1ccc(Sc2nnc(-c3ccccc3)o2)c([N+](=O)[O-])c1	n
COc1cc(/C=C2\SC(c3ccccc3)=NC2=O)cc(Cl)c1O	n
Nc1nc(-c2cccc(Br)c2)cs1	-65
N=C1N(/N=C/c2ccccc2)C(=Nc2ccccc2)C(=S)N1c1ccccc1	-49
COC(=O)Cn1c2ccc(F)cc2c2nc(C)sc21	-92
CC(=O)N1CCN(C2c3cccc4cccc(c34)C2NS(=O)(=O)c2ccccc2)CC1 (stereo not given)	-49
CCN(CC)Cc1cc(O)c(CN(CC)CC)cc1O	n
Cc1nc2c3cc(F)ccc3n(Cc3ccccc3)c2s1	-60
SMILES	HKDC1 activator
CCCCC[C@H](O)/C=C/[C@@H]1[C@@H](C/C=C\CCCC(=O)OC)[C@@H](O)C[C@H]1O	n
COc1cccc(/C=N/Nc2ccc([N+](=O)[O-])cn2)c1O	n
S=C(NN=C(c1ccccc1)c1ccccn1)N(Cc1ccccn1)Cc1ccccn1	-46
O=C1/C(=C\c2ccc(-c3ccccc3[N+](=O)[O-])o2)C(c2ccccc2)=NN1c1ccccc1	n
COc1ccc(-c2cc(C(=O)NNC(=S)NC(=O)c3c(-c4ccccc4)noc3C)[nH]n2)cc1	-46
COc1ccc(S(=O)(=O)Nc2ccc(O)c3ccccc23)cc1	n
CCN1C/C(=C\c2cccc([N+](=O)[O-])c2)C(=O)/C(=C/c2cccc([N+](=O)[O-])c2)C1	n
CN(C)c1ccc(C=c2c3cc(O)ccc3n3c2cc(-c2ccccc2)[n+]3C)cc1	n
O=C1C=CC(=O)C(C2=C3C(=O)N(CCc4ccccc4)CC(=O)N3CCC2)=C1	n
Cc1cc(C)nc(Nc2n[nH]c(-c3ccc(C(C)(C)C)cc3)n2)n1	-51
CNCc1ccccc1Sc1cc(O)ccc1O	n
Cc1ccc(/C=C/c2nc3sc(C(=O)O)c(C)c3c(=O)[nH]2)cc1[N+](=O)[O-]	n
Cc1ccc(C(=O)c2coc3c2C(=O)C(=O)c2ccccc2-3)cc1	n
O=C(COC(=O)c1n[nH]c2ccccc12)c1cccc(Br)c1	n
COC(=O)CCC(=O)OC1(C)C(=O)C2=CN(Cc3ccccc3)C(c3ccc(OC)cc3)=CC2=C(Br)C1=O (stereo not given)	n
CCOC(=O)C1=C(Cc2ccc(F)cc2)C(=O)c2ccccc2C1=O	n
O=C1CSC(=S)N1Nc1ccccc1	-44
O=c1cc(O)c2sc(Nc3ccc(F)c(Cl)c3)nc2[nH]1	n
Cc1ccc(C)c(-n2c3nc(=O)[nH]c(=O)c-3cc3cc([N+](=O)[O-])ccc32)c1	n
O=C1C(Cl)=C(NCc2cccnc2)C(=O)c2ccccc21	-45
Cc1ccccc1OCCCN1C(=O)C(=O)c2cccc(C)c21	n
Cc1ccc(S(=O)(=O)Nc2c(O)ccc3ccccc23)cc1	n
O=C(CN(C(=O)CCC(=O)Nc1ccccn1)c1ccc2c(c1)OCO2)NCc1ccc(F)cc1	-46
COc1cccc(-n2c(N)c(C(=O)Nc3c(C)n(C)n(-c4ccccc4)c3=O)c3nc4ccccc4nc32)c1	n
O=C(O)c1ccc2c(=O)n(-c3ccccc3)c(=S)[nH]c2c1	n
CC1CCc2c(c3ccccc3n2C(=O)CCl)C1 (stereo not given)	n
Cc1ccc(-c2ccc(/C=C3\C(=O)ON=C3c3ccccc3)o2)c([N+](=O)[O-])c1	n
COC1=CC(=O)C(OC)=C(OC)C1=O	n
COc1ccc(S(=O)(=O)/N=C2\C=C(Nc3ccc(O)cc3)C(=O)c3ccccc32)cc1	n
Cc1cccc(-n2c3nc(=O)[nH]c(=O)c-3cc3cc([N+](=O)[O-])ccc32)c1	n
